ChEMBL document CHEMBL2401632, “New bioactive dihydrofuranocoumarins from the roots of the Tunisian Ferula lutea (Poir.) Maire” (Bioorg Med Chem Lett, 2013)
Values after ≈ are worked out from the molar mass of the structure shown.

Tests used:
Acetylcholinesterase = Acetylcholinesterase (Homo sapiens, UniProt P22303); assay: Inhibition of acetylcholinesterase (unknown origin) using acetylcholine iodide as substrate preincubated for 15 mins prior to substrate addition by spectrophotometric analysis
HT-29 = assay: Cytotoxicity against human HT-29 cells after 96 hrs by MTT assay; assay type: functional, cell-based; details: HT-29, 96 h
Method in brief: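 Cells were seeded at 5000 or 10,000 per well and exposed to medium with various sample concentrations for 96 h, with 0.1% DMSO as vehicle control. MTT (5 mg/mL in PBS) was then added for 4 h at 37 °C, 5% CO2. Formazan was dissolved in DMSO and read at OD 570 nm. IC50 is the concentration giving 50% toxicity; duplicate tests, mean ± SD (n = 2).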

HCT-116 = assay: Cytotoxicity against human HCT116 cells after 96 hrs by MTT assay; assay type: functional, cell-based; details: HCT-116, 96 h
Method in brief: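 Cells were seeded at 5000 or 10,000 per well and exposed to medium with various sample concentrations for 96 h, with 0.1% DMSO as vehicle control. MTT (5 mg/mL in PBS) was then added for 4 h at 37 °C, 5% CO2. Formazan was dissolved in DMSO and read at OD 570 nm.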

[1] = Cytotoxicity against human MES-SA/Dx5 cells after 96 hrs by MTT assay; assay type: functional, cell-based; details: MES-SA/Dx5, 96 h
[2] = Antioxidant activity assessed as superoxide radical scavenging activity after 2 mins by NBT reduction assay; assay type: functional
Method in brief: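 The 1 mL reaction held 20 mM phosphate buffer pH 7.4, NADH 73 µM, NBT 50 µM, PMS 15 µM and sample at several concentrations. After 2 min at ambient temperature, formazan was read at A562 against a blank. % scavenging was taken vs control. Done three times, with BHT as comparator.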

[3] = Antioxidant activity assessed as H2O2 scavenging activity by NBT reduction assay; assay type: functional
Method in brief: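 H2O2 at 43 mM was prepared in 0.1 M phosphate buffer, pH 7.4. 100 µL of test solution was added along with NADH (73 µM), NBT (50 µM) and PMS (15 µM), 500 µL each. Percent H2O2 scavenged = [(Acontrol − Asample)/Acontrol] × 100.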

[4] = Antioxidant activity assessed as ABTS radical scavenging activity after 10 mins by spectrophotometric analysis; assay type: functional
Method in brief: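 ABTS radical cation was made from 7 mM ABTS in water plus potassium persulfate (2.45 mM final), left 12 h in the dark at room temperature, then diluted in methanol to A734 0.706 ± 0.009. 1 mL of this was mixed with 1 mL of methanolic sample at several concentrations. […] Run in triplicate with a BHT positive control.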

[5] = test system: Radical scavenging activity; assay: Antioxidant activity assessed as DPPH free radical scavenging activity after 30 mins by spectrophotometric analysis; assay type: functional
Method in brief: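 Daily methanolic DPPH solution was adjusted to A517 = 1.1. Methanolic sample at several concentrations was added to 1 mL, incubated 30 min at 37 °C, then A517 was read. Scavenging % = [(Acontrol − Asample)/Acontrol] × 100. Run in triplicate with BHT as positive control.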

[6] = Antioxidant activity assessed as hydroxyl radical scavenging activity after 20 mins by spectrophotometric analysis; assay type: functional
[7] = Antioxidant activity assessed as superoxide radical scavenging activity measured every 30 seconds for 5 mins by spectrophotometric analysis; assay type: functional
[8] = Antioxidant activity assessed as ABTS radical scavenging activity after 6 mins by spectrophotometric analysis; assay type: functional
AGS = assay: Cytotoxicity against human AGS cells after 96 hrs by MTT assay; assay type: functional, cell-based
PANC-1 = assay: Cytotoxicity against human PANC1 cells after 96 hrs by MTT assay; assay type: functional, cell-based; details: PANC-1, 96 h
K562 = assay: Cytotoxicity against human K562 cells after 96 hrs by MTT assay; assay type: functional, cell-based; details: K562, 96 h
[9] = test system: Radical scavenging activity; assay: Antioxidant activity assessed as DPPH free radical scavenging activity by spectrophotometric analysis; assay type: functional
MT4 = assay: Cytotoxicity against human MT4 cells after 96 hrs by MTT assay; assay type: functional, cell-based; details: MT4, 96 h

Chain of Acetylcholinesterase (P22303 whole entry): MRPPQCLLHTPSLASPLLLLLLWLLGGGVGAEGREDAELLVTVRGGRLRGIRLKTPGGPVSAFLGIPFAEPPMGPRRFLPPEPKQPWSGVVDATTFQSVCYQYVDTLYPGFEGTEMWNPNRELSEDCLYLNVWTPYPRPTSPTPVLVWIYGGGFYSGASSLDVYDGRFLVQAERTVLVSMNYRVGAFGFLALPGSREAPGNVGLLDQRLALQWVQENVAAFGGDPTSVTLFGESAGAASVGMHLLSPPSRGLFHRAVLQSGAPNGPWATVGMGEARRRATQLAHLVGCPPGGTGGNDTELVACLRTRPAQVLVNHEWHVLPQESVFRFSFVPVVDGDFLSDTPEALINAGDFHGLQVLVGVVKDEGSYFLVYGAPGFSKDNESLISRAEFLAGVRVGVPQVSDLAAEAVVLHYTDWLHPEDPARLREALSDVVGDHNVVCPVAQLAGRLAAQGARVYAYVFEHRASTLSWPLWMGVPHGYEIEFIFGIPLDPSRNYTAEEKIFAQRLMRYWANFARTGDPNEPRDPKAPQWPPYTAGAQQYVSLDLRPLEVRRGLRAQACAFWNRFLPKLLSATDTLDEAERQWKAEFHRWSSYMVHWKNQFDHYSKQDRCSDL

Structure (SMILES)	IC50 (Acetylcholinesterase)	IC50 (HT-29)	IC50 (HCT-116)	other results
C/C=C(\C)C(=O)OC(C)(C)[C@@H]1Cc2cc3ccc(=O)oc3cc2O1	> 100 µM	0.93 µM	7.6 µM	–
CC(C)=CC(=O)OC(C)(C)[C@@H]1Cc2cc3ccc(=O)oc3cc2O1 [(-)-PRANTSCHIMGIN]	> 100 µM	5.2 µM	15 µM	IC50 [1]: 3.1 µM
Cc1cc(C(C)(C)C)c(O)c(C(C)(C)C)c1 [BUTYLATED HYDROXYTOLUENE]	–	–	–	IC50 [2]: 7.26 µM; IC50 [3]: 6.38 µM; IC50 [4]: 6.85 µM; IC50 ([5]; read-out: IC50): 9.02 µM
O=C(O)/C=C/c1ccc(O)c(O)c1 [CAFFEIC ACID]	> 100 µM	27.2 µM	29.7 µM	IC50 [6]: 0.37 µg/mL (≈ 2.05 µM); IC50 [7]: 0.38 µg/mL (≈ 2.11 µM); IC50 [8]: 0.57 µg/mL (≈ 3.16 µM); IC50 [5]: 0.39 µg/mL; IC50 (AGS): 129 µM
COc1c2occc2cc2ccc(=O)oc12 [METHOXSALEN]	0.76 µM	> 100 µM	> 100 µM	IC50 (PANC-1): 83.3 µM
CC(=O)O[C@H]1C(=O)[C@@]2(C)[C@H]([C@H](OC(=O)c3ccccc3)[C@]3(O)C[C@H](OC(=O)[C@H](O)[C@@H](NC(=O)c4ccccc4)c4ccccc4)C(C)=C1C3(C)C)[C@]1(OC(C)=O)CO[C@@H]1C[C@@H]2O [PACLITAXEL]	–	0.00198 µM	–	–
O=c1ccc2cc3ccoc3cc2o1 [PSORALEN]	6.48 µM	41.7 µM	45.6 µM	IC50 (K562): 131 µM
O=c1ccc2ccc(O)cc2o1 [UMBELLIFERONE]	–	4.35 µM	8.05 µM	IC50 [9]: 36.1 µg/mL (≈ 223 µM); IC50 (MT4): 2340 µM
